Assay results taken from ChEMBL document CHEMBL1123137 (J Med Chem, 1985).

How the values were obtained:
[1] = biological target: Adenosine receptor A2a (Canis lupus familiaris) (UniProt P11617); experiment: Molar potency ratio was evaluated
[2] = HPLC capacity factor (k'); format: ADME
Albumin = Albumin (Bos taurus, UniProt P02769); experiment: Serum albumin binding; details: cattle
Outline: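 Affinity for bovine serum albumin measured by Hummel–Dreyer method adapted for HPLC. Samples of BSA (0.25–2 g/dL) with 25 μM analogue in 0.1 M NaH2PO4, pH 7.4, were applied to an Aquapore OH-100 column equilibrated with 25 μM analogue in the same buffer. Effluent absorbance was read at 254 nm. Duplicate estimates were made at each of two BSA concentrations, usually 1 and 2 g/dL.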

[3] = Ionisation constant (pKa); format: physicochemical

Albumin, sequence (P02769 whole entry): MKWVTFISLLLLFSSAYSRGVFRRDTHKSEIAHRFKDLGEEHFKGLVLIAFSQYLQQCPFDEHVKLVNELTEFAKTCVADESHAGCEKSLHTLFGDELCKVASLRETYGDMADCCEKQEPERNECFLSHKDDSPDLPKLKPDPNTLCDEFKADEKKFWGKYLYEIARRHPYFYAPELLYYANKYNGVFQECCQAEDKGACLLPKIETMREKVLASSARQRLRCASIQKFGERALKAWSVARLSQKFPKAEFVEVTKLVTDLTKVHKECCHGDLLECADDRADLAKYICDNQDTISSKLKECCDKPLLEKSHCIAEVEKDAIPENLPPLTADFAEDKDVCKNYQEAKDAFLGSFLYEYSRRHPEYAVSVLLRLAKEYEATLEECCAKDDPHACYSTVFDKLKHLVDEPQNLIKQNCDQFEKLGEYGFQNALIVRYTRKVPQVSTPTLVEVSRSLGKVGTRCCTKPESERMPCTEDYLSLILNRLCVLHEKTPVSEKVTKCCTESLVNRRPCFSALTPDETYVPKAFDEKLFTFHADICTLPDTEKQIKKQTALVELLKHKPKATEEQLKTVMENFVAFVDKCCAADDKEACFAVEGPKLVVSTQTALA
Adenosine receptor A2a (Canis lupus familiaris), sequence (P11617 whole entry, looked up): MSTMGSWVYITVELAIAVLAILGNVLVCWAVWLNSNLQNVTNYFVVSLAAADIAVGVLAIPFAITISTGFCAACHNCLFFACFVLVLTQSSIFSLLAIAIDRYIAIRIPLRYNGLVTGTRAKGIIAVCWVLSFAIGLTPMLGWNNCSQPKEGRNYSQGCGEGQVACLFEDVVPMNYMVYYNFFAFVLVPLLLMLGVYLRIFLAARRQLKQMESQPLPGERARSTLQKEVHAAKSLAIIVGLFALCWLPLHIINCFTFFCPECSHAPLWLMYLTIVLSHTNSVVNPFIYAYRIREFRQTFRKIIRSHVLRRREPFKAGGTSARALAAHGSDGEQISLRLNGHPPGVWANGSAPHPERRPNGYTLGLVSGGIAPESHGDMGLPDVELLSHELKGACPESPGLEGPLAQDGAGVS

CCC(CC)Nc1ncnc2c1ncn2C1O[C@H](CO)[C@@H](O)[C@H]1O (some centres undefined)
MPR [1]: 4 | k' [2]: 1.64 | Amount bound (Albumin): 0.78 M/g | pKa [3]: 3.3

OC[C@H]1OC(n2cnc3c(NC(Cc4ccccc4)Cc4ccccc4)ncnc32)[C@H](O)[C@@H]1O (some centres undefined)
MPR [1]: 0.33 | k' [2]: 14.83

OC[C@H]1O[C@@H](n2cnc3c(NC4CC5CCC4C5)ncnc32)[C@H](O)[C@@H]1O (stereo in doubt; 58) [listing 1 of 2 here]
k' [2]: 2.64 | Amount bound (Albumin): 2.09 M/g

CCCCCNc1ncnc2c1ncn2[C@@H]1O[C@H](CO)[C@@H](O)[C@H]1O
MPR [1]: 0.36 | k' [2]: 3.08

OC[C@H]1OC(n2cnc3c(NCC(O)c4ccccc4)ncnc32)[C@H](O)[C@@H]1O (some centres undefined)
MPR [1]: 1.4 | k' [2]: 0.79

CC(C)C(Nc1ncnc2c1ncn2C1O[C@H](CO)[C@@H](O)[C@H]1O)C(C)C (some centres undefined)
MPR [1]: 0.75 | k' [2]: 1 | Amount bound (Albumin): 2.97 M/g

OC[C@H]1O[C@@H](n2cnc3/c(=N\OCc4ccccc4)[nH]cnc32)[C@H](O)[C@@H]1O
MPR [1]: 0.42 | k' [2]: 1.04

OC[C@H]1O[C@@H](n2cnc3c(NCCc4ccccc4)ncnc32)[C@H](O)[C@@H]1O
MPR [1]: 2 | k' [2]: 1.77 | pKa [3]: 3.6

C[C@@H](Nc1ncnc2c1ncn2[C@@H]1O[C@H](CO)[C@@H](O)[C@H]1O)[C@@H](O)c1ccccc1
MPR [1]: 2.9 | k' [2]: 1.32

OC[C@H]1O[C@@H](n2cnc3c(NC4CCC4)ncnc32)[C@H](O)[C@@H]1O
MPR [1]: 1.6 | k' [2]: 0.2

C[C@@H](CNc1ncnc2c1ncn2[C@@H]1O[C@H](CO)[C@@H](O)[C@H]1O)c1ccccc1
MPR [1]: 2.4 | k' [2]: 2.89

CCC(CNc1ncnc2c1ncn2C1O[C@H](CO)[C@@H](O)[C@H]1O)c1ccccc1 (some centres undefined)
MPR [1]: 3.3 | k' [2]: 5.89

OC[C@H]1O[C@@H](n2cnc3c(NC4CCCCC4)ncnc32)[C@H](O)[C@@H]1O
k' [2]: 2.12 | Amount bound (Albumin): 1.3 M/g

OC[C@H]1O[C@@H](n2cnc3c(NC4CC5CCC4C5)ncnc32)[C@H](O)[C@@H]1O (stereo in doubt; 57) [listing 1 of 2 here]
MPR [1]: 0.54

OC[C@H]1O[C@@H](n2cnc3c(N[C@@H]4C[C@H]4c4ccccc4)ncnc32)[C@H](O)[C@@H]1O
MPR [1]: 0.31 | k' [2]: 2.43

CN(C)c1ncnc2c1ncn2[C@@H]1O[C@H](CO)[C@@H](O)[C@H]1O
MPR [1]: 0.001

CCCCCCC(C)Nc1ncnc2c1ncn2C1O[C@H](CO)[C@@H](O)[C@H]1O (some centres undefined)
MPR [1]: 0.052 | k' [2]: 16.88

C#CCNc1ncnc2c1ncn2C1O[C@H](CO)[C@@H](O)[C@H]1O (some centres undefined)
MPR [1]: 0.23 | k' [2]: 0.21

CN(Nc1ncnc2c1ncn2C1O[C@H](CO)[C@@H](O)[C@H]1O)c1ccccc1 (some centres undefined)
MPR [1]: 1.8 | k' [2]: 0.93

OC[C@H]1O[C@@H](n2cnc3c(NC4CCCC4)ncnc32)[C@H](O)[C@@H]1O [N6-CYCLOPENTYLADENOSINE]
MPR [1]: 1.8 | k' [2]: 1.25

CC(C)(Cc1ccccc1)Nc1ncnc2c1ncn2C1O[C@H](CO)[C@@H](O)[C@H]1O (some centres undefined)
MPR [1]: 0.011 | k' [2]: 7.43

C[C@@H](Nc1ncnc2c1ncn2[C@@H]1O[C@H](CO)[C@@H](O)[C@H]1O)[C@H](O)c1ccccc1
MPR [1]: 1.8 | k' [2]: 0.96

CCCCCC(C)Nc1ncnc2c1ncn2C1O[C@H](CO)[C@@H](O)[C@H]1O (some centres undefined)
MPR [1]: 0.31 | k' [2]: 8.54

CC(C)CNc1ncnc2c1ncn2C1O[C@H](CO)[C@@H](O)[C@H]1O (some centres undefined)
MPR [1]: 0.75 | k' [2]: 1 | Amount bound (Albumin): 0.74 M/g

CCCC(CCC)Nc1ncnc2c1ncn2C1O[C@H](CO)[C@@H](O)[C@H]1O (some centres undefined)
MPR [1]: 0.81 | k' [2]: 5.57 | Amount bound (Albumin): 7.1 M/g

CCNc1ncnc2c1ncn2C1O[C@H](CO)[C@@H](O)[C@H]1O (some centres undefined)
MPR [1]: 0.15 | k' [2]: 0.29

CCCC(C)Nc1ncnc2c1ncn2C1O[C@H](CO)[C@@H](O)[C@H]1O (some centres undefined)
MPR [1]: 1.1 | k' [2]: 2.38

COc1ncnc2c1ncn2[C@@H]1O[C@H](CO)[C@@H](O)[C@@H]1O
MPR [1]: 0.004 | k' [2]: 0.16

OC[C@H]1O[C@@H](n2cnc3c(NC4CC4)ncnc32)[C@H](O)[C@@H]1O
MPR [1]: 0.38 | k' [2]: 0.2

OCCNc1ncnc2c1ncn2C1O[C@H](CO)[C@@H](O)[C@H]1O (some centres undefined)
MPR [1]: 0.14 | k' [2]: 0.14 | Amount bound (Albumin): 0.53 M/g

Cc1ncnc2c1ncn2[C@@H]1O[C@H](CO)[C@@H](O)[C@H]1O
MPR [1]: 0.007

C=CCNc1ncnc2c1ncn2[C@@H]1O[C@H](CO)[C@@H](O)[C@H]1O
MPR [1]: 0.23 | k' [2]: 0.36

CCCCCCNc1ncnc2c1ncn2C1O[C@H](CO)[C@@H](O)[C@H]1O (some centres undefined)
MPR [1]: 0.2 | k' [2]: 5.88

CC(CC1CCCCC1)Nc1ncnc2c1ncn2C1O[C@H](CO)[C@@H](O)[C@H]1O (some centres undefined)
MPR [1]: 0.15 | k' [2]: 8.92 | Amount bound (Albumin): 19.3 M/g

CCCNc1ncnc2c1ncn2C1O[C@H](CO)[C@@H](O)[C@H]1O (some centres undefined)
MPR [1]: 0.64 | k' [2]: 0.57

CC[C@@H](C)Nc1ncnc2c1ncn2[C@@H]1O[C@H](CO)[C@@H](O)[C@H]1O
MPR [1]: 0.88 | k' [2]: 0.89 | Amount bound (Albumin): 0.36 M/g | pKa [3]: 3.7

OC[C@H]1O[C@@H](n2cnc3c(NC4CCCCCC4)ncnc32)[C@H](O)[C@@H]1O
MPR [1]: 0.18 | k' [2]: 4.04 | Amount bound (Albumin): 3.4 M/g

OC[C@H]1O[C@@H](n2cnc3c(NO)ncnc32)[C@H](O)[C@@H]1O
k' [2]: 0.16

CC[C@H](C)Nc1ncnc2c1ncn2C1O[C@H](CO)[C@@H](O)[C@H]1O (single isomer, unassigned)
MPR [1]: 2.6 | k' [2]: 0.96 | Amount bound (Albumin): 0.53 M/g

NNc1ncnc2c1ncn2[C@@H]1O[C@H](CO)[C@@H](O)[C@H]1O
MPR [1]: 0.046 | k' [2]: 0.14

C[C@H](CNc1ncnc2c1ncn2[C@@H]1O[C@H](CO)[C@@H](O)[C@H]1O)c1ccccc1
MPR [1]: 3 | k' [2]: 3

CCCCNc1ncnc2c1ncn2[C@@H]1O[C@H](CO)[C@@H](O)[C@H]1O
MPR [1]: 0.38 | k' [2]: 1.59 | Amount bound (Albumin): 1.06 M/g

C[C@H](Nc1ncnc2c1ncn2[C@@H]1O[C@H](CO)[C@@H](O)[C@H]1O)c1ccccc1
MPR [1]: 0.2 | k' [2]: 1.89

C[C@H](CCc1ccccc1)Nc1ncnc2c1ncn2[C@@H]1O[C@H](CO)[C@@H](O)[C@H]1O
MPR [1]: 0.19 | k' [2]: 6.11

OC[C@H]1OC(n2cnc3c(NC(C4CC4)C4CC4)ncnc32)[C@H](O)[C@@H]1O (some centres undefined)
MPR [1]: 1.5 | k' [2]: 2.68

CC[C@@H](CO)Nc1ncnc2c1ncn2[C@@H]1O[C@H](CO)[C@@H](O)[C@H]1O
MPR [1]: 0.12 | k' [2]: 0.52

C[C@H](Cc1ccccc1)Nc1ncnc2c1ncn2[C@@H]1O[C@H](CO)[C@@H](O)[C@H]1O [(R)-PIA]
k' [2]: 2.57 | pKa [3]: 3.4

OC[C@H]1O[C@@H](n2cnc3cncnc32)[C@H](O)[C@@H]1O
MPR [1]: 0.023

C[C@@H](CCc1ccccc1)Nc1ncnc2c1ncn2[C@@H]1O[C@H](CO)[C@@H](O)[C@H]1O
MPR [1]: 0.05 | k' [2]: 6.47

CC1(Nc2ncnc3c2ncn3C2O[C@H](CO)[C@@H](O)[C@H]2O)CCCC1 (some centres undefined)
MPR [1]: 0.033 | k' [2]: 5.02

OC[C@H]1O[C@@H](n2cnc3c(NC4CC5CCC4C5)ncnc32)[C@H](O)[C@@H]1O (stereo in doubt; 57) [listing 2 of 2 here]
k' [2]: 2.63

OC[C@H]1OC(n2cnc3c(NCC4CCCCC4)ncnc32)[C@H](O)[C@@H]1O (some centres undefined)
MPR [1]: 0.14 | k' [2]: 4.67 | Amount bound (Albumin): 7.1 M/g

OC[C@H]1OC(n2cnc3c(NCC4CC4)ncnc32)[C@H](O)[C@@H]1O (some centres undefined)
MPR [1]: 0.58 | k' [2]: 0.71

CNc1ncnc2c1ncn2[C@@H]1O[C@H](CO)[C@@H](O)[C@H]1O
MPR [1]: 0.05 | k' [2]: 0.07

OC[C@H]1O[C@@H](n2cnc3/c(=N\O)[nH]cnc32)[C@H](O)[C@@H]1O
MPR [1]: 0.16

CC(C)(C)CNc1ncnc2c1ncn2C1O[C@H](CO)[C@@H](O)[C@H]1O (some centres undefined)
MPR [1]: 0.064 | k' [2]: 2.5

CC[C@H](CO)Nc1ncnc2c1ncn2[C@@H]1O[C@H](CO)[C@@H](O)[C@H]1O
MPR [1]: 0.77 | k' [2]: 0.4

OC[C@H]1O[C@@H](n2cnc3c(NC4C5CCC4CC5)ncnc32)[C@H](O)[C@@H]1O (some centres undefined)
MPR [1]: 0.39 | k' [2]: 3.5

CC(C)Nc1ncnc2c1ncn2[C@@H]1O[C@H](CO)[C@@H](O)[C@H]1O
MPR [1]: 0.71 | k' [2]: 0.54 | Amount bound (Albumin): 0.41 M/g

OC[C@H]1O[C@@H](n2cnc3c(Cl)ncnc32)[C@H](O)[C@@H]1O
MPR [1]: 0.023

NCCNc1ncnc2c1ncn2C1O[C@H](CO)[C@@H](O)[C@H]1O (some centres undefined)
MPR [1]: 0.072 | k' [2]: 0.11

C[C@@H](CO)Nc1ncnc2c1ncn2C1O[C@H](CO)[C@@H](O)[C@H]1O (some centres undefined)
MPR [1]: 0.098 | k' [2]: 0.28

OC[C@H]1OC(n2cnc3c(NCCC4CCCCC4)ncnc32)[C@H](O)[C@@H]1O (some centres undefined)
MPR [1]: 0.04 | k' [2]: 8.92

CCCCC(C)Nc1ncnc2c1ncn2C1O[C@H](CO)[C@@H](O)[C@H]1O (some centres undefined)
MPR [1]: 0.56 | k' [2]: 4.46

C[C@@H](Cc1ccccc1)Nc1ncnc2c1ncn2[C@@H]1OC(CO)[C@@H](O)[C@H]1O (single isomer, unassigned)
k' [2]: 2.61

OC[C@H]1O[C@@H](n2cnc3c(NC4CC5CCC4C5)ncnc32)[C@H](O)[C@@H]1O (stereo in doubt; 58) [listing 2 of 2 here]
MPR [1]: 0.55

C[C@@H](Nc1ncnc2c1ncn2[C@@H]1O[C@H](CO)[C@@H](O)[C@H]1O)c1ccccc1
MPR [1]: 0.52 | k' [2]: 1.64 | pKa [3]: 3.3

OC[C@H]1O[C@@H](n2cnc3c(N[C@H]4C[C@@H]4c4ccccc4)ncnc32)[C@H](O)[C@@H]1O
MPR [1]: 0.7 | k' [2]: 2.36

CC(C)(C)CCNc1ncnc2c1ncn2C1O[C@H](CO)[C@@H](O)[C@H]1O (some centres undefined)
MPR [1]: 0.084 | k' [2]: 4.71
